# Compounds with a hit are over-represented: about 3.1% of the library has one in this group of screens.
# miR122 inh: inhibitors of miR-122 in Huh7 cells; 340,000 compounds, 0.3% hits; Huh7 miR-122 Renilla luciferase sensor, 48 h; neutral wells = 0, positive control = 100; activation (reporter increase), % at 12.5 µM;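 active means mean replicate activation score at least 90 and every replicate individually at or above 90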;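 further: higher luciferase means less miR-122 activity so hits act as miR-122 inhibitors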
# DENV2 CPE: inhibitors of DENV2 cytopathic effect; DENV2-infected cells, cytopathic effect rescue, plate reader; CPE inhibition, % at 9.99 µM; 350,000 compounds, 1.7% hits; AID 651640; in the data active means CPE inhibition above about 20%, passing the limit was not always enough; tested in BHK-21 cells;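 further: 0% = median of neutral control wells and 100% = median of positive control wells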
# rRNA inh HTS: inhibitors of bacterial rRNA selective over humanized ribosomes; AID 720706; GFP signal change (wild-type ribosome), % (test concentration not listed); E. coli WT GFP vs humanized-ribosome RFP mutants, fluorescence, 24 h; hits give low values; DMSO median 0, no signal -100; 350,000 compounds, 1.6% hits;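 active means significant combined selectivity score with lowered wild-type GFP, culture density cut under 30%, mutant RFP and density less affected; inactive means any of these conditions unmet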
# Cneo AK release: causes C. neoformans cell lysis; adenylate kinase release luminescence, 4 h; normalised: neutral wells 0, clomiphene wells 100; lysis activity, % at 15 µM; 360,000 compounds, 0.2% hits; AID 651654;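 active means mean lysis activity across replicates of at least 80%, whatever share of replicates individually reach that level; inactive means mean lysis activity below 80%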
#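 Material – Cryptococcus neoformans yeast cells · Quantity – 5 × 10^6 yeast cells/mL · Buffer or medium – YPD medium · Compound – single dose · Timing – 4 h static compound exposure, 37 °C, read 1 h post-reagent · Signal – adenylate kinase release luminescence · Read-out basis – lysis from increased AK signal · Benchmarks – Clomiphene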
# E-selectin induc: induces E-selectin expression in human endothelial cells; P16581; HUVEC E-selectin immunofluorescence imaging; normalized: neutral wells 0, TNF-alpha wells 100; activation, % at 7.58 µM; 260,000 compounds, 0.37% hits;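 active means mean E-selectin-positive cell signal at least 10% of the positive control, reached in at least 60% of replicates, without over 20% cell loss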
# Target sequence (P16581 whole entry, looked up): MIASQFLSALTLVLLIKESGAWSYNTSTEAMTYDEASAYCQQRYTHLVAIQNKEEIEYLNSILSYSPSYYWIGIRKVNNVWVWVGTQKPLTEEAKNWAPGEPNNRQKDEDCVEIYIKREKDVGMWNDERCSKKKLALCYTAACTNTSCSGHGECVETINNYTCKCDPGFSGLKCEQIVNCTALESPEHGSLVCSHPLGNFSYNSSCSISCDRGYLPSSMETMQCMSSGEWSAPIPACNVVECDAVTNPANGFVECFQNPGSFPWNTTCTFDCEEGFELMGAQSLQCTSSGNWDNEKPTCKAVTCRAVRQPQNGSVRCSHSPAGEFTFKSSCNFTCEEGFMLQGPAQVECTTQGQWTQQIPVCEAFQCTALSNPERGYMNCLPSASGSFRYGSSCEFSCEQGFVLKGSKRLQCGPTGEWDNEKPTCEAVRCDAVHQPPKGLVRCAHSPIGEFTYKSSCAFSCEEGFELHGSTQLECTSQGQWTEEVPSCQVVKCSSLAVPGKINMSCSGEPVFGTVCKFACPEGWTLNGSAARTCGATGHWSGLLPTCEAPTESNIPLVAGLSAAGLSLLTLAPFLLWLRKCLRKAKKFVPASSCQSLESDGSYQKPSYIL
#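 System: HUVEC, human umbilical vein endothelial cells; quantity: 3,000 cells/well; buffer or medium: EGM-2 medium, gelatin-coated wells; dosing: single-point compound dose; detection: immunofluorescence imaging; evaluation: % PE-positive cells; benchmarks: TNF-alpha, DMSO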
# * hit, by the source's call; · = not tested or not shown; [ ] = dose if it differs, or a comment.
SMILES,miR122 inh,DENV2 CPE,rRNA inh HTS,Cneo AK release,E-selectin induc
C[C@@H]1CN([C@H](C)CO)C(=O)c2cccc(NC(=O)Nc3ccccc3)c2O[C@@H]1CN(C)Cc1ccc(Cl)c(Cl)c1,22[16.7 µM],76*,-6,101*,·
CCC(=O)Nc1ccc2c(c1)C(=O)N(C)C[C@@H](OC)[C@H](C)CN(C(C)=O)[C@@H](C)CO2,·,29*,-1,·,0
C[C@@H]1CN([C@H](C)CO)C(=O)c2cccc(NC(=O)NC3CCCCC3)c2O[C@H]1CN(C)Cc1ccc(Cl)c(Cl)c1,118*[16.7 µM],-8,-1,1,-1
O=C(C[C@H]1C[C@H]2c3cc(NC(=O)Nc4ccccc4)ccc3O[C@H]2[C@H](CO)O1)NCc1ccncc1,1[16.7 µM],62*,0,0,0
O=C(NCC[C@H]1CC[C@@H](NS(=O)(=O)c2ccc(F)cc2)[C@H](CO)O1)c1ccc2c(c1)OCO2,·,2,-8,95*,0
Cc1ccc(C(=O)NCCSc2ccccc2)cc1S(=O)(=O)Nc1ccccc1,94*,·,·,1,·
CO[C@H]1CN(C)C(=O)c2cc(C#N)ccc2OCC[C@@H]2CC[C@@H](OC)[C@H](CN(C)C(=O)[C@H]1C)O2,·,8,-1,4,0
COc1ccc(NC(=O)Nc2ccc3c(c2)C(=O)N([C@@H](C)CO)C[C@H](C)[C@H](CN(C)C(=O)Nc2ccc4c(c2)OCO4)OCCCC[C@@H](C)O3)cc1,-4[16.7 µM],-3,2,-3,0
COc1ccc2c3c([nH]c2c1)[C@@H](CO)NCC31CN(C(=O)C2CCCC2)C1,·,-4,-1,·,0
C[C@H]1CN([C@@H](C)CO)C(=O)c2cccc(NC(=O)Nc3ccc(F)cc3)c2O[C@@H]1CN(C)Cc1ccncc1,-1[16.7 µM],-4,-4,1,-10
C[C@H]1CN([C@@H](C)CO)C(=O)c2cccc(NC(=O)c3ccncc3)c2O[C@@H]1CN(C)Cc1ccc(C(=O)Nc2ccccc2N)cc1,12[16.7 µM],-4,2,-1,58*
COc1ccc(-c2ccc3c(c2)[C@@H]2[C@@H](CCN2Cc2ccccc2F)[C@H](CO)N3)cc1,·,23*,-33,·,1
C[C@@H]1CN([C@@H](C)CO)C(=O)Cc2cc(NC(=O)Nc3ccc(C(F)(F)F)cc3)ccc2O[C@H]1CN(C)C(=O)Nc1ccccc1,-2[16.7 µM],1,0,-1,0
O=C(CN1C(=O)c2ccccc2C1=O)Nc1cccc(S(=O)(=O)Nc2ccccc2Cl)c1,·,2,-26*,·,2
C[C@@H]1CN([C@@H](C)CO)C(=O)Cc2cc(NC(=O)Cc3ccccc3)ccc2O[C@H]1CN(C)Cc1ccncc1,6[16.7 µM],2,-2,0,-21
Cc1ccc(C2=NS(=O)(=O)N(C)C(C(=O)Nc3cc(C)n(CC(=O)N4CCC(C)CC4)n3)=C2)cc1,-3,-1,-29*,-9,·
COCC(=O)Nc1ccc2c(c1)OC[C@@H](C)N(C(=O)c1ccccc1)C[C@H](C)[C@@H](OC)CN(C)C2=O,2[16.7 µM],-4,-1,0,0
CN(C)S(=O)(=O)c1ccc(-c2csc(N/N=C/c3ccco3)n2)cc1,·,-4,-20*,·,·
COc1ccc(S(=O)(=O)N(C)C[C@H]2Oc3c(NS(=O)(=O)c4ccc(F)cc4)cccc3C(=O)N([C@@H](C)CO)C[C@H]2C)cc1,5[16.7 µM],-22,-4,10,17
CC(=O)Nc1ccc(S(=O)(=O)Nc2cccc(-c3nc4ccccc4o3)c2)cc1,138*,·,·,1,·
C[C@@H]1CCCCO[C@H](CN(C)S(C)(=O)=O)[C@@H](C)CN([C@H](C)CO)C(=O)c2cc(NC(=O)Nc3cccc4ccccc34)ccc2O1,3[16.7 µM],7,-1,-1,0
COc1ccc(N2CCN(C(=O)C(=O)c3cccc([N+](=O)[O-])c3)CC2)cc1,·,4,-4.6*,·,0
O=C(C[C@@H]1CC[C@@H](NC(=O)C2CCC2)[C@@H](CO)O1)NC1CCC1,-7[16.7 µM],-7,0,-13,-1
CC(C)NC(=O)N(C)C[C@H]1OCCCC[C@@H](C)Oc2ccc(NC(=O)c3ccccc3)cc2C(=O)N([C@@H](C)CO)C[C@@H]1C,-3[16.7 µM],-6,-3,91*,0
O=S(=O)(NCc1csc(-c2cccs2)n1)c1cccc(C(F)(F)F)c1,0,-4,-36,1,60*
CCOc1ccc2cc(C3CC(c4ccco4)=NN3S(C)(=O)=O)c(=O)[nH]c2c1 (stereo not drawn),126*,2,4,-1,0
CN1OC[C@@H]2CN(Cc3cc(Cl)cc(Cl)c3)[C@H](c3cccc(-c4ccc(C#N)cc4)c3)C[C@@H]21,3,24*,3,1,0
COc1cccc(C#Cc2ccc([C@@H]3[C@H](CO)N4C(=O)CN(C(=O)C5CC5)C[C@@H]34)cc2)c1,·,3,2,·,2
CC(=O)c1ccc(N(C(=O)CNC(=O)c2ccco2)C(C(=O)NC2CCCC2)c2ccc(C)o2)cc1 (stereo not drawn),-1,3,1,3,33*
COc1ccc(N(CC(=O)NCCSc2ccccn2)S(=O)(=O)c2ccccc2)c(OC)c1,6,-5,1,-5,·
